Experiments:
[1] = molecular target: T1, 5-hydroxytryptamine receptor 1A (Rattus norvegicus, UniProt P19327); assay: Displacement of [3H]-8-OHDPAT from 5-HT1A receptor in rat hippocampal membranes after 30 mins; format: cell membranes, Hippocampus, Membrane
T1 sequence (P19327 whole entry): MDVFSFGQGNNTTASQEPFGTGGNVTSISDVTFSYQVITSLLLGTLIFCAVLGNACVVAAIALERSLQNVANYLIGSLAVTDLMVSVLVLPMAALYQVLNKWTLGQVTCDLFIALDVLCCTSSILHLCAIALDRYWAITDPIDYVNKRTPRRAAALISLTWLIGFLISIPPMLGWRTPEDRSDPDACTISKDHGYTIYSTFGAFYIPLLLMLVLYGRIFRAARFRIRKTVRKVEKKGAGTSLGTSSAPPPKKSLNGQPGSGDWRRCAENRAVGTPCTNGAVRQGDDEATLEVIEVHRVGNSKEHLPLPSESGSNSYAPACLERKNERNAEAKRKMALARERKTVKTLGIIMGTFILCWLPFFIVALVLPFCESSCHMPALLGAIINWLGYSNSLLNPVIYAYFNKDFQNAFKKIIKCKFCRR

[2] = molecular target: T2, Alpha-1B adrenergic receptor (Rattus norvegicus, UniProt P15823); assay: Antagonist activity at alpha-1B adrenoreceptor in Sprague-Dawley rat spleen assessed as inhibition of phenylephrine-induced tissue contraction after 30 mins by Schild plot analysis; settings: read-out: pA2 (converted)
T2 sequence (P15823 whole entry): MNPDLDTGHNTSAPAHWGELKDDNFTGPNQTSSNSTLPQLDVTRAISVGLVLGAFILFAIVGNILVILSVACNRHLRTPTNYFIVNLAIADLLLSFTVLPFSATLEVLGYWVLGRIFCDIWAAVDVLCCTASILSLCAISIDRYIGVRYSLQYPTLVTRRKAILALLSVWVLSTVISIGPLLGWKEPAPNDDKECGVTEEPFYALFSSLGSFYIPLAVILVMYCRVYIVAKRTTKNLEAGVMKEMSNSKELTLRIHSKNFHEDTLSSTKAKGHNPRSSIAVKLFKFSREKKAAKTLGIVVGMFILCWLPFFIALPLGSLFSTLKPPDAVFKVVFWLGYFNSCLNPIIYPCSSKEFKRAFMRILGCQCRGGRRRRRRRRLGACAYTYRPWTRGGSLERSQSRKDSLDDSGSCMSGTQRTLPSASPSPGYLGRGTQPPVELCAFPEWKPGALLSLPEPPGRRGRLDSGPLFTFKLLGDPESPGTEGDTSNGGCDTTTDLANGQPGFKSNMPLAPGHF
Outline: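 Spleen from 250−300 g rats in gassed physiological salt solution with desipramine 0.01 μM and propranolol 1 μM. Isometric cumulative phenylephrine curves were run at 30 min intervals, the first discarded and the second taken as control, then a new curve after 30 min antagonist equilibration. pA₂ from Schild plot, at least three antagonist concentrations, each tested 3−5 times.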

[3] = molecular target: T3, Alpha-1B adrenergic receptor (Homo sapiens, UniProt P35368); assay: Displacement of [3H]prazosin from human alpha-1B adrenoreceptor expressed in CHO cells after 30 mins; format: cell-based
T3 sequence (P35368 whole entry): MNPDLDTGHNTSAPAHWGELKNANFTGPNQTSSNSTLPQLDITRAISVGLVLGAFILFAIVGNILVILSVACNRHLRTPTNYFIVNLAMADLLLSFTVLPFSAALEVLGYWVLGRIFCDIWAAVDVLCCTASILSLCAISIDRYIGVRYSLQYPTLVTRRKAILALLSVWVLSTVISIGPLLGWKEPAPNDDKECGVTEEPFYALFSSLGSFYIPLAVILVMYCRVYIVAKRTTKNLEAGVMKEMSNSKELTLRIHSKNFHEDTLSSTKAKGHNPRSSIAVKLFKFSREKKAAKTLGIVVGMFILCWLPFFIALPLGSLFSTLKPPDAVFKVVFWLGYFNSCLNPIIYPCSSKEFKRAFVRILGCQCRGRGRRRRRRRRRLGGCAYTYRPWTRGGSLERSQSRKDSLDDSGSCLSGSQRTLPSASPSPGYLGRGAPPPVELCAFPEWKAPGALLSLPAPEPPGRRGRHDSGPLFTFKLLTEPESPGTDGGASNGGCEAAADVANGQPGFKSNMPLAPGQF
Outline: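 Membranes from CHO cells expressing each α₁-AR subtype, incubated 30 min at 25 °C in 50 mM Tris HCl pH 7.7 with 10 μM pargyline and 0.1% ascorbic acid, plus 0.5 nM [³H]prazosin and varying test compound concentrations. Nonspecific binding was defined with 1 μM prazosin.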

SMILES	Ki [1]	Kb [2]	Ki [3]
COc1ccc2c(c1OCCNC[C@H]1COc3ccccc3O1)NCC2.Cl.Cl	110 nM	0.832 nM	35.5 nM
COc1ccc2c(c1OCCNC[C@H]1COc3ccccc3O1)OCC2.Cl	46.8 nM	3.24 nM	21.9 nM
COc1ccc2ccoc2c1OCCNC[C@H]1COc2ccccc2O1.Cl	2.57 nM	2.09 nM	28.8 nM
COc1ccc2cc[nH]c2c1OCCNC[C@H]1COc2ccccc2O1	339 nM	17 nM	490 nM
